The record followed here is ChEMBL document CHEMBL3526048, “In vitro metabolism of rivoglitazone, a novel peroxisome proliferator-activated receptor γ agonist, in rat, monkey, and human liver microsomes and freshly isolated hepatocytes” (Drug Metab Dispos, 2011).

Each structure is given as a SMILES string.

In data set [1] the target is T1, UDP-glucuronosyltransferase 1A3 (Homo sapiens, UniProt P35503).
T1 sequence (P35503 whole entry): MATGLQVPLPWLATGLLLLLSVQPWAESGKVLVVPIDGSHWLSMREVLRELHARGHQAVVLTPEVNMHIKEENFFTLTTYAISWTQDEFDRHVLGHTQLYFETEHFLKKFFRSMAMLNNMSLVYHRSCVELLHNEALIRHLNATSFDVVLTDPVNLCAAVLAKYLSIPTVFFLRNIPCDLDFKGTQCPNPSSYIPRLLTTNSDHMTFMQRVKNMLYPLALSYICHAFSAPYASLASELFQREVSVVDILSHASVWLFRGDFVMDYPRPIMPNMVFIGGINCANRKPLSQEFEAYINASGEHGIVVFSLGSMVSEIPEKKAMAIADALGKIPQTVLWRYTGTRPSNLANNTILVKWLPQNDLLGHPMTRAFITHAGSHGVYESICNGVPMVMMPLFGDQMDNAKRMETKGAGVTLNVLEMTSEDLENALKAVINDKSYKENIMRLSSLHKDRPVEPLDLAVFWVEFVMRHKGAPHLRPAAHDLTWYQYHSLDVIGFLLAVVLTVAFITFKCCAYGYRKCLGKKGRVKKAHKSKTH
Description: Activity of human UGT1A3 expressed in microsomes isolated from baculovirus infected insect cell assessed as enzyme-mediated 2-((4-((2,4-dioxothiazolidin-5-yl)methyl)phenoxy)methyl)-1-methyl-1H-benzo[d]imidazol-6-yl hydrogen sulfate formation at 20 uM after 4 hrs by radio-HPLC/LC-MS/MS analysis. The data set is classed as ADME. The gist of the method:
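Alamethicin (50 μg/mg protein, 15 min on ice) pretreated expressed human UGT microsomes (1 mg/ml protein) from baculovirus-infected insect cells. Incubation with [¹⁴C]rivoglitazone (20 μM) in 100 mM Tris-HCl (pH 7.5) with 10 mM MgCl₂, started by 5 mM UDPGA, 4 h at 37°C with shaking. UGT insect-cell control supersomes were run alongside. Acetonitrile stop, concentrated supernatant analysed by radio-HPLC, LC-MS and LC-MS/MS.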

Data set [2] in a line: Drug metabolism in rat hepatocytes assessed as formation of 5-hydroxy-5-(4-((6-methoxy-1-methyl-1H-benzo[d]imidazol-2-yl)methoxy)benzyl)thiazolidine-2,4-dione at 30 uM after 3 hrs by radio-HPLC/LC-MS/MS analysis in presence of NADPH-generating system and NADPH-generating system/SAM. The data set is classed as ADME, cell-based, Hepatocyte.
A further data set deals with Cytochrome P450 3A5 (Homo sapiens, UniProt P20815). As to the kind of experiment: Activity of human CYP3A5 expressed in microsomes isolated from baculovirus infected insect cell assessed as enzyme-mediated 2-((4-((2,4-dioxothiazolidin-5-yl)methyl)phenoxy)methyl)-1-methyl-1H-benzo[d]imidazol-6-yl hydrogen sulfate formation at 20 uM after 2 hrs by radio-HPLC/LC-MS/MS analysis. In kind it is ADME. The gist of the method:
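Baculovirus-insect-cell microsomes expressing the human CYP (1 mg/ml protein) were incubated with [14C]rivoglitazone (20 μM) in 50 mM potassium phosphate (pH 7.4) or 100 mM Tris-HCl (pH 7.5) with an NADPH-generating system (2 mM NADP+, 20 mM glucose 6-phosphate, 2 units/ml G6PDH, 10 mM MgCl2) for 2 h at 37°C. Insect-cell control supersomes served as the control. Reactions were stopped with acetonitrile, and the concentrated supernatants were analysed by radio-HPLC, LC-MS and LC-MS/MS.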

The target in another data set is Cytochrome P450 2C19 (Homo sapiens, UniProt P33261). Description: Activity of human CYP2C19 expressed in microsomes isolated from baculovirus infected insect cell assessed as enzyme-mediated (2S,3S,4S,5R,6R)-3,4,5-trihydroxy-6-(5-(4-((6-methoxy-1-methyl-1H-benzo[d]imidazol-2-yl)methoxy)benzyl)-2,4-dioxothiazolidin-3-yl)tetrahydro-2H-pyran-2-carboxylic acid formation at 20 uM after 2 hrs by radio-HPLC/LC-MS/MS analysis in presence of UDPGA and UDPGA/SAM. In kind it is ADME.
Chain of Cytochrome P450 2C19 (P33261 whole entry): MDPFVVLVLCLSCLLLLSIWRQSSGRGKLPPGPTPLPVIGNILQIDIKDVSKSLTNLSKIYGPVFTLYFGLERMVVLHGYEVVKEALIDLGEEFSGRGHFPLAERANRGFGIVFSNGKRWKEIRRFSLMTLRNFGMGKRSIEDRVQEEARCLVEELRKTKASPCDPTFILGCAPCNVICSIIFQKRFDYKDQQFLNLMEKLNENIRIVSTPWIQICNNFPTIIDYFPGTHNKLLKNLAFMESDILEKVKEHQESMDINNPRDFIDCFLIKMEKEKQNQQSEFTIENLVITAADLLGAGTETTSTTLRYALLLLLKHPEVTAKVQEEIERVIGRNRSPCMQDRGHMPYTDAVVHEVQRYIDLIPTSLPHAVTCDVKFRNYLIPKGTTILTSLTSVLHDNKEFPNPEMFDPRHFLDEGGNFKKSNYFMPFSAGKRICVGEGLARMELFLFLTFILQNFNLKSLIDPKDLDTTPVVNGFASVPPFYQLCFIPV

The nature of data set [3]: Drug metabolism in rat hepatocytes assessed as formation of (2S,3S,4S,5R,6R)-3,4,5-trihydroxy-6-(5-(4-((6-methoxy-1-methyl-1H-benzo[d]imidazol-2-yl)methoxy)benzyl)-2,4-dioxothiazolidin-3-yl)tetrahydro-2H-pyran-2-carboxylic acid at 30 uM after 3 hrs by radio-HPLC/LC-MS/MS analysis. The data set is classed as ADME, cell-based, Hepatocyte.
The subject of data set [4] is Liver microsome. As to the kind of experiment: Drug metabolism in Sprague-Dawley rat liver microsomes assessed as formation of 2-mercapto-3-(4-((6-methoxy-1-methyl-1H-benzo[d]imidazol-2-yl)methoxy)phenyl)propanoic acid at 20 uM after 2 to 4 hrs by radio-HPLC/LC-MS/MS analysis in presence of UDPGA, UDPGA/SAM and NADPH-generating system. The data set is classed as ADME. (In general: Liver microsomes are vesicles of endoplasmic reticulum, rich in cytochrome P450 enzymes.)

Another data set has as its target T2, Cytochrome P450 1A2 (Homo sapiens, UniProt P05177).
T2 sequence (P05177 whole entry): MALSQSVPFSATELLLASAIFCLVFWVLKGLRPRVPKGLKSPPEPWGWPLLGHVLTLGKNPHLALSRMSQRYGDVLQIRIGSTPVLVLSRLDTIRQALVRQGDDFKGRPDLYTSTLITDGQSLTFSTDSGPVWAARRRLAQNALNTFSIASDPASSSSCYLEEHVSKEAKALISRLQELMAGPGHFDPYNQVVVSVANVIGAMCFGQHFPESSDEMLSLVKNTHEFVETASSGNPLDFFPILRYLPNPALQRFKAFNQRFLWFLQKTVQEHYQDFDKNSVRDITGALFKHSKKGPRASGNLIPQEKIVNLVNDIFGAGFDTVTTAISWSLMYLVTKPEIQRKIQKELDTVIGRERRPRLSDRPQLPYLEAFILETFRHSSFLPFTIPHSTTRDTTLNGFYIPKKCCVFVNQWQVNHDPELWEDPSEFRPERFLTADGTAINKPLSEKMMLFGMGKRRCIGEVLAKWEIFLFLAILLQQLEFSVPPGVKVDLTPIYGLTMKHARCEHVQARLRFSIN
As to the kind of experiment: Activity of human CYP1A2 expressed in microsomes isolated from baculovirus infected insect cell assessed as enzyme-mediated 5-(4-((6-methoxy-1H-benzo[d]imidazol-2-yl)methoxy)benzyl)thiazolidine-2,4-dione formation at 20 uM after 2 hrs by radio-HPLC/LC-MS/MS analysis in presence of NADPH-generating system and NADPH-generating system/SAM. The data set is classed as ADME. The gist of the method: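 Baculovirus/insect-cell microsomes expressing single human CYPs, 1 mg/ml protein, with 50 mM potassium phosphate (pH 7.4) or 100 mM Tris-HCl (pH 7.5). NADPH-generating system: 2 mM NADP⁺, 20 mM glucose 6-phosphate, 2 units/ml G6PDH, 10 mM MgCl₂. [¹⁴C]rivoglitazone at 20 μM, 2 h at 37°C with shaking. Control used insect-cell control supersomes. Stopped with acetonitrile; supernatant concentrated under nitrogen; metabolites analysed by radio-HPLC, LC-MS and LC-MS/MS.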

For data set [5], the system named is Liver microsome. As to the kind of experiment: Drug level in human liver microsomes treated with [14C]-rivoglitazone at 20 uM after 2 to 4 hrs by radio-HPLC/LC-MS/MS analysis in presence of UDPGA, UDPGA/SAM and NADPH-generating system. The data set is classed as ADME.

Chain of Cytochrome P450 3A5 (P20815 whole entry): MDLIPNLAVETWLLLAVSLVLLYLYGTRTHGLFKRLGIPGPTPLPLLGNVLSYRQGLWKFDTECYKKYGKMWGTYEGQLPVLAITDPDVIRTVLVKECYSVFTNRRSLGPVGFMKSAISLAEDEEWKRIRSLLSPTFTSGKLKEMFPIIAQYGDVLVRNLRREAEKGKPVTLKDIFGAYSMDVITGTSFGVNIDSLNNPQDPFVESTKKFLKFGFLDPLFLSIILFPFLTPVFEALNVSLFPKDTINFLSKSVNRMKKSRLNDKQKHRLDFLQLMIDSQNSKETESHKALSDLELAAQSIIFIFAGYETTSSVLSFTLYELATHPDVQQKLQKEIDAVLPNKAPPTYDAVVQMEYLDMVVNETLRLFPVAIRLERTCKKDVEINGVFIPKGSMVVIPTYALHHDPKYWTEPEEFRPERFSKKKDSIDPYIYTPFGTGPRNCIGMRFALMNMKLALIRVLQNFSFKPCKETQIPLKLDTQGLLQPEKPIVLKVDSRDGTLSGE

On to `COc1ccc2nc(COc3ccc(C[14CH]4SC(=O)NC4=O)cc3)n(C)c2c1.Cl` (racemic), for which the Drug metabolism result in data set [1] is reported as “metabolite_not_detected”; in data set [2] it was “metabolite_detected”; on Cytochrome P450 3A5, “metabolite_not_detected”; on Cytochrome P450 2C19 it was “metabolite_not_detected”; in data set [3] it was “metabolite_detected”; with Liver microsome [4] it was “metabolite_detected”. Further, the Drug metabolism result at Cytochrome P450 1A2 was “metabolite_detected”.
Consider `COc1ccc2nc(COc3ccc(CC(S)C(=O)O)cc3)n(C)c2c1` (stereo not drawn), for which the Drug metabolism entry with Liver microsome [5] is “metabolite_detected”.
